Experimental data taken from ChEMBL document CHEMBL1130435, “Synthesis and antitumor activity of duocarmycin derivatives: A-ring pyrrole compounds bearing cinnamoyl groups” (J Med Chem, 1997).

Legend:
HeLa [1] = experiment: In vitro anticellular activity expressed as inhibitory concentration for the growth of human uterine cervix carcinoma HeLa S3 cells for a period of 1 hour; assay type: functional, cell-based
Outline: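 HeLa S3 cells seeded at 2 × 10^4/well and precultured 24 h at 37 °C, 5% CO2. Pulse exposure: compound for 1 h, washed with Ca/Mg-free PBS, then grown 71 h in fresh medium. Cells detached with 0.05% trypsin/0.02% EDTA in PBS and counted electronically. IC50 is the concentration giving 50% growth inhibition.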

HeLa [2] = experiment: In vitro anticellular activity expressed as inhibitory concentration for the growth of HeLa S3 cells for a period of 72 hour; assay type: functional, cell-based; conditions: Homo sapiens
Outline: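 HeLa S3 cells, 2 × 10^4 per well, precultured 24 h at 37 °C in 5% CO2, then exposed continuously to compound for 72 h. Cells detached with PBS(–) containing 0.05% trypsin and 0.02% EDTA and counted electronically. IC50 is the concentration giving 50% inhibition of cell growth.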

Mus musculus [3] = experiment: Treated/Control value was measured in mice(implanted subcutaneously with sarcoma 180 cells) at the dose of 0.13 mg/kg; assay type: functional
Outline: (§1)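 Adult male ddY mice, five per group, implanted sc at the axillary region with passaged sarcoma 180 cells. Drug given iv starting 1 day after inoculation. Tumor length and width measured; volume = length × width²/2. T/C is mean tumor volume of treated over control. Effective if T/C ≤42% with Mann–Whitney U p < 0.05.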

Mus musculus [4] = experiment: Treated/Control value was measured in mice(implanted subcutaneously with sarcoma 180 cells) at the dose of 8 mg/kg; assay type: functional; outline: as §1
Mus musculus [5] = experiment: Treated/Control value was measured in mice(implanted subcutaneously with sarcoma 180 cells) at the dose of 2 mg/kg; assay type: functional; outline: as §1
Mus musculus [6] = experiment: Treated/Control value was measured in mice(implanted subcutaneously with sarcoma 180 cells) at the dose of 4 mg/kg; assay type: functional; outline: as §1

IC50 (HeLa [1])	IC50 (HeLa [2])	Structure (SMILES)	T/C (Mus musculus [3])	T/C (Mus musculus [4])	T/C (Mus musculus [5])	T/C (Mus musculus [6])
290 nM	30 nM	COC(=O)c1c(C)[nH]c2c1C1C(=CC2OC(=O)N2CCN(C)CC2)N(C(=O)/C=C/c2ccc(OC)c(OCCCN)c2)C[C@H]1CBr.Cl (some centres undefined)	0.77			
1200 nM	61 nM	COC(=O)c1c(C)[nH]c2c1C1C(=CC2OC(=O)N2CCN(CC(=O)NC(C)C)CC2)N(C(=O)/C=C/c2ccc(OC)cc2)C[C@H]1CBr.Cl (some centres undefined)		0.12		
430 nM	52 nM	COC(=O)c1c(C)[nH]c2c1C1C(=CC2OC(=O)N2CCN(C)CC2)N(C(=O)/C=C/c2ccc(OC)c(N(C)C)c2)C[C@H]1CBr.Cl (some centres undefined)			0.13	
10000 nM	> 1000 nM	COC(=O)c1c(C)[nH]c2c1C1C(=CC2OC(=O)N(C)C)N(C(=O)/C=C/c2ccc(OC)c(OCC(=O)O)c2)C[C@H]1CBr (some centres undefined)				0.72
1800 nM	37 nM	COC(=O)c1c(C)[nH]c2c1C1C(=CC2OC(=O)N2CCN(C)CC2)N(C(=O)/C=C/c2ccc(OC)cc2)C[C@H]1CBr.Cl (some centres undefined)				0.2
2100 nM	280 nM	CCN(CC)c1cc(/C=C/C(=O)N2C[C@@H](CBr)C3C2=CC(OC(=O)N2CCN(C)CC2)c2[nH]c(C)c(C(=O)OC)c23)ccc1OC.Cl (some centres undefined)		0.2		
9.5 nM	2.3 nM	CCN(CC)c1cc(/C=C/C(=O)N2C[C@H]3C[C@@]34C2=CC(=O)c2[nH]c(C)c(C(=O)OC)c24)ccc1OC				
3 nM	1.6 nM	COC(=O)c1c(C)[nH]c2c1[C@@]13C[C@@H]1CN(C(=O)/C=C/c1ccc(OC)c(OCCCN(C)C)c1)C3=CC2=O				
290 nM	30 nM	COC(=O)c1c(C)[nH]c2c1C1C(=CC2OC(=O)N2CCN(C)CC2)N(C(=O)/C=C/c2ccc(OC)c(N)c2)C[C@H]1CBr.Cl (some centres undefined)		0.39		
2 nM	0.74 nM	COC(=O)c1c(C)[nH]c2c1[C@@]13C[C@@H]1CN(C(=O)/C=C/c1ccc(OC)c(OCCCN=[N+]=[N-])c1)C3=CC2=O				
1000 nM	224 nM	COC(=O)c1c(C)[nH]c2c1C1C(=CC2OC(=O)N2CCC(N3CCCCC3)CC2)N(C(=O)/C=C/c2ccc(OC)cc2)C[C@H]1CBr.Cl (some centres undefined)				0.17
7.4 nM	2.3 nM	COC(=O)c1c(C)[nH]c2c1[C@@]13C[C@@H]1CN(C(=O)/C=C/c1ccc(OC)c(OCC(=O)OC(C)(C)C)c1)C3=CC2=O				

Further lines, the compound ahead of its results:

Structure (SMILES)	IC50 (HeLa [1])	IC50 (HeLa [2])	T/C (Mus musculus [3])	T/C (Mus musculus [4])	T/C (Mus musculus [5])	T/C (Mus musculus [6])
COC(=O)c1c(C)[nH]c2c1[C@@]13C[C@@H]1CN(C(=O)c1cc4cc(OC)c(OC)c(OC)c4[nH]1)C3=CC2=O	0.5 nM	0.16 nM				
CCc1ccc(/C=C/C(=O)N2C[C@H]3C[C@@]34C2=CC(=O)c2[nH]c(C)c(C(=O)OC)c24)cc1	51 nM	3.8 nM				
COC(=O)c1c(C)[nH]c2c1[C@@]13C[C@@H]1CN(C(=O)/C=C/c1ccc(OC)c(N)c1)C3=CC2=O	2.1 nM	0.53 nM				
COC(=O)c1c(C)[nH]c2c1[C@@]13C[C@@H]1CN(C(=O)/C=C/c1ccc(N)cc1)C3=CC2=O	32 nM	2.6 nM				
COC(=O)c1c(C)[nH]c2c1[C@@]13C[C@@H]1CN(C(=O)/C=C/c1ccc(OC)cc1)C3=CC2=O	7 nM	0.94 nM				
COC(=O)c1c(C)[nH]c2c1[C@@]13C[C@@H]1CN(C(=O)/C=C/c1ccc(C)cc1)C3=CC2=O	33 nM	2.3 nM				
COC(=O)c1c(C)[nH]c2c1[C@@]13C[C@@H]1CN(C(=O)/C=C/c1ccc(O)cc1)C3=CC2=O	19 nM	3.5 nM				
COC(=O)c1c(C)[nH]c2c1[C@@]13C[C@@H]1CN(C(=O)/C=C/c1ccc(NC(=O)OC(C)(C)C)cc1)C3=CC2=O	4 nM	0.56 nM				
COC(=O)COc1cc(/C=C/C(=O)N2C[C@H]3C[C@@]34C2=CC(=O)c2[nH]c(C)c(C(=O)OC)c24)ccc1OC	1.3 nM	0.86 nM				
COC(=O)c1c(C)[nH]c2c1[C@@]13C[C@@H]1CN(C(=O)/C=C/c1ccc(OCc4ccc(OC)cc4)cc1)C3=CC2=O	13 nM	0.81 nM				
COC(=O)c1c(C)[nH]c2c1[C@@]13C[C@@H]1CN(C(=O)/C=C/c1ccc(OC)c(OCCCN)c1)C3=CC2=O	5.9 nM	1.4 nM				
COC(=O)c1c(C)[nH]c2c1[C@@]13C[C@@H]1CN(C(=O)/C=C/c1ccc(OC)c(N(C)C)c1)C3=CC2=O	2.5 nM	0.92 nM				
CCCOc1ccc(/C=C/C(=O)N2C[C@H]3C[C@@]34C2=CC(=O)c2[nH]c(C)c(C(=O)OC)c24)cc1	51 nM	8.3 nM				
C=CCOc1ccc(/C=C/C(=O)N2C[C@H]3C[C@@]34C2=CC(=O)c2[nH]c(C)c(C(=O)OC)c24)cc1	39 nM	7.5 nM				
CCCCCOc1ccc(/C=C/C(=O)N2C[C@H]3C[C@@]34C2=CC(=O)c2[nH]c(C)c(C(=O)OC)c24)cc1	> 100 nM	50 nM				
COC(=O)c1c(C)[nH]c2c1[C@@]13C[C@@H]1CN(C(=O)/C=C/c1ccc(N(C)C)cc1)C3=CC2=O	12 nM	1.6 nM				
